Assay outcomes from PubChem BioAssay.
eIF4E 4G PPI: eIF4E–eIF4G protein interaction inhibitors, primary screen, biochemical, uHTS, TR-FRET, eIF4GI fragment | Eukaryotic translation initiation factor 4E (Mus musculus) + Eukaryotic translation … | TR-FRET eIF4E-eIF4GI(517-606) binding, 2 h | inhibition, % at 21.7 µM | 220,000 compounds, 0.37% hits;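 active = inhibition above about 30%, limit read from the data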
Runt-CBFb FRET: inhibitors of RUNX1 Runt–CBFb binding, primary screen, biochemical, FRET, Cerulean-Runt, Venus-CBFb, uHTS. Runt-related transcription factor 1 (Homo sapiens) + Core-binding factor subunit beta …. Cerulean-Runt/Venus-CBFb FRET ratio 530/480, 1 h. 220,000 compounds, 0.46% hits. inhibition, % at 20 µM. AID 1496, 2009;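 active = inhibition over about 50% at 20 µM in the single-dose screen, limit read from the data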
Target sequence (Q01196 whole entry, looked up): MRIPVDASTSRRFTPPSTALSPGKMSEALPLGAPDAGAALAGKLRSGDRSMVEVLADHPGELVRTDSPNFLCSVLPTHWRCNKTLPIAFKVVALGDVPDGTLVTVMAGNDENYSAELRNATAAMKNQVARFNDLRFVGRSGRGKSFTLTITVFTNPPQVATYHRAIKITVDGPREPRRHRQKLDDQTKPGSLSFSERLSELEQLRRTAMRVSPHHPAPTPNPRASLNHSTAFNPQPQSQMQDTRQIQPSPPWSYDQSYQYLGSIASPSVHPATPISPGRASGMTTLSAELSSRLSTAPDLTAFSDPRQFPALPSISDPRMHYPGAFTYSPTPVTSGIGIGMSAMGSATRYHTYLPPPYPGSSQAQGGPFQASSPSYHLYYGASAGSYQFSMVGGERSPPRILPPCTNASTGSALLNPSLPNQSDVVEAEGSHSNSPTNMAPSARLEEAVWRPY
Target sequence (Q13951 whole entry, looked up): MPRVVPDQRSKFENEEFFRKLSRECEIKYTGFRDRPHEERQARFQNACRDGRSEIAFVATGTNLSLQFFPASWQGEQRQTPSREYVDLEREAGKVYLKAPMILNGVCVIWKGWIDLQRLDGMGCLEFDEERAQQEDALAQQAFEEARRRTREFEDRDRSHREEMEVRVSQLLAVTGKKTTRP
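Doses: 20 µM compound in 1% DMSO | Material: Cerulean-labeled Runt domain protein | Amount: Each fluorescent fusion protein 100 nM | Schedule: Two 1 h room-temperature incubations shielded from light | Measured by: FRET fluorescence | Evaluation: Loss of energy transfer signal | Controls: Unlabeled CBFb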
RanGTP-Impb inh: inhibitors of RanGTP-importin-beta interaction, primary screen, biochemical, FRET, CFP-Ran, YFP-importin-beta, homogeneous; Ran GTPase (GTP-bound) - importin-beta complex; inhibition, % (no concentration beside the values); AID 2216, 2009; cell-free CFP-Ran/YFP-importin-beta FRET ratio; 300,000 compounds, 1.1% hits;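 active = more than half of the replicate wells show a fall in the fluorescence ratio signal beyond about 16%, limit read from the data, passing the limit was not always enough; inconclusive = exactly half of the replicate wells pass the set limit; inactive = fewer than half of replicates pass the limit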
Runt-SMMHC FRET: inhibitors of RUNX1 Runt–CBFb-SMMHC binding, primary screen, biochemical, FRET, Cerulean-Runt, Venus-CBFb-SMMHC, uHTS; inhibition, % at 20 µM; 220,000 compounds, 0.74% hits; Cerulean-Runt/Venus-CBFb-SMMHC FRET ratio 530/480, 1 h; AID 1434, 2008;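 active = mean inhibition across duplicate retests at 20 µM reaching about 50%, limit read from the data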;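 note: inhibitors lower the FRET ratio by blocking Runt binding to CBFb-SMMHC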
Hck-Nef inh: inhibitors of Nef-activated human Hck kinase, primary screen, biochemical, Z-Lyte FRET, 384-well, Hck-YEEI; 220,000 compounds, 0.68% hits; Recombinant Hck-YEEI plus Nef, Z-Lyte FRET kinase assay; inhibition, % at 20 µM; AID 463187, 2010; Tyrosine-protein kinase HCK (Homo sapiens), P08631;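 active = Hck-Nef kinase inhibition above about 50%, limit read from the data; inactive = inhibition below that limit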
PERK inh: block of dimerizer-induced PERK translation repression, primary screen, PERK inhibitor project, CHO PERK-DD cells, SEAP luminescence, HTS; 220,000 compounds, 0.17% hits; inhibition, % at 5.6 µM; Eukaryotic translation initiation factor 2-alpha kinase 3 (Homo sapiens), Q9NZJ5; AID 1416, 2008; CHO PERK-DD fusion, SEAP luminescence translation reporter;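 active = inhibition above the mean inhibition of all tested compounds plus 3 SD, set separately per screening campaign, cut at about 2.9% in these data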;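 note: PERK kinase domain activated by AP20187 dimerizer at 100 nM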
YIC FRET counter: YIC intramolecular FRET probe signal interference, dose response, counter-screen for RanGTP-importin-beta inhibitor project, biochemical, fluorescence FRET; shares compounds with RanGTP-Impb inh; Purified YIC probe, intramolecular FRET ratio YFP/CFP; IC50, µM; 1,000 compounds, 40% hits; AID 435026, 2010;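 active = fitted half-maximal inhibitory concentration no more than tenfold above the top dose tested; inconclusive = flat fit with 30 to 70% activity, or poor fit; inactive = half-maximal concentration beyond tenfold above the top dose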
Large screens that a line does not name were inactive (follow-up assays come after a bar, where shown). This is a sample that favours compounds with a hit; in the whole collection about 2.2% have one here.

N#CC1=C(N)C(C#N)(C#N)C(c2ccncc2)C2CN(C(=O)OCc3ccccc3)CC=C12 (stereo not drawn)	none
Cc1cccc(NS(=O)(=O)c2ccc(C(=O)N3CCCCCC3)cc2)c1C	RanGTP-Impb inh 17 (no result: eIF4E 4G PPI, Runt-CBFb FRET, Runt-SMMHC FRET, Hck-Nef inh, PERK inh) | YIC FRET counter inactive
COc1ccc(S(=O)Cc2ccc(C(=O)NC3CC3)o2)cc1 (stereo not drawn)	RanGTP-Impb inh 39 (no result: eIF4E 4G PPI, Runt-CBFb FRET, Runt-SMMHC FRET, Hck-Nef inh, PERK inh) | YIC FRET counter inactive
N#C/C(=C\c1ccc(O)c(Br)c1)C(=O)NCc1ccccc1	Runt-CBFb FRET 104, RanGTP-Impb inh 43, Runt-SMMHC FRET 134 | YIC FRET counter 20
S=C(NCCCN1CCOCC1)NC1CCCC1	none (no result: RanGTP-Impb inh)
CCOC(=O)c1sc(N)c(C(=O)Nc2ccccc2)c1C	none
Cc1ccc(-c2c(C)n([O-])c3c([n+]2=O)CCCCC3)cc1	none
Cc1ccc(-c2nnn(CC(=O)N(c3ccccc3F)C(C(=O)NC3CCCC3)c3ccncc3)n2)o1 (stereo not drawn)	none (no result: eIF4E 4G PPI, Runt-CBFb FRET, Runt-SMMHC FRET, Hck-Nef inh, PERK inh)
Clc1ccc(-c2ncc3ccccn23)cc1	RanGTP-Impb inh 26 (no result: Runt-CBFb FRET, Runt-SMMHC FRET) | YIC FRET counter inactive
NC(=O)CN(Cc1ccccc1)S(=O)(=O)c1ccc2c(c1)OCCO2	RanGTP-Impb inh 19 (no result: eIF4E 4G PPI, Runt-CBFb FRET, Runt-SMMHC FRET, Hck-Nef inh, PERK inh) | YIC FRET counter inactive
O=C(O)CC(CC(=O)NCC(O)c1ccccc1)c1ccccc1 (stereo not drawn)	none (no result: eIF4E 4G PPI, Runt-CBFb FRET, Runt-SMMHC FRET, Hck-Nef inh, PERK inh)
O=c1nc(N2CCOCC2)nc(N/N=C/c2ccc3c(c2)OCO3)[nH]1	none
O=C(Cn1nnc2ccccc21)N/N=C\c1cccs1	RanGTP-Impb inh 22 | YIC FRET counter inactive
O=C(NCc1ccccc1)c1cncc(Br)c1	none
CCN(CC)Cc1c(CC(C)C)oc(C)c1C(=O)O	RanGTP-Impb inh 21 | YIC FRET counter inactive
Cc1ccc(S(=O)(=O)NCCc2cn3nc(C)c(C)nc3n2)cc1C	RanGTP-Impb inh 20 (no result: eIF4E 4G PPI, Runt-CBFb FRET, Runt-SMMHC FRET, Hck-Nef inh, PERK inh) | YIC FRET counter 26
CN=C(Nc1cc(C)nn1CCC#N)c1ccccc1	RanGTP-Impb inh 19 | YIC FRET counter inactive
CCC(=O)/C=C1/Sc2ccc(OC)cc2N1CC	none (no result: Runt-CBFb FRET)
O=c1oc2ccccc2cc1-c1nc(-c2cccs2)cs1	none
CC(C)Sc1nc(N2CCOCC2)c2c3c(sc2n1)COC(C)(C)C3	RanGTP-Impb inh 23 | YIC FRET counter inactive
Cc1cc(C(=O)O)ccc1-c1ccc(/C=C2\NC(=O)N(Cc3ccccc3Cl)C2=O)o1	RanGTP-Impb inh 22, Runt-SMMHC FRET 68 | YIC FRET counter 0.91
COc1ccc(CCNC(=O)c2cc3c(=O)n4ccccc4nc3n(CC3CCCO3)c2=N)cc1OC (stereo not drawn)	RanGTP-Impb inh 18 (no result: eIF4E 4G PPI, Runt-CBFb FRET, Runt-SMMHC FRET, Hck-Nef inh, PERK inh) | YIC FRET counter 27
COc1ccc(NC(=O)N2CCCCCC2)cc1	RanGTP-Impb inh 21 | YIC FRET counter inactive
O=C(CSc1nc2c([nH]c3ccccc32)c(=O)n1-c1ccccc1)N1CCOCC1	none
C/C(=N\OCC(=O)OCC(=O)NC(=O)c1ccccc1)c1ccc2c(c1)OCO2	RanGTP-Impb inh 17 (no result: eIF4E 4G PPI, Runt-CBFb FRET, Runt-SMMHC FRET, Hck-Nef inh, PERK inh) | YIC FRET counter inactive
COCCCn1c(-c2ccco2)nc2ccccc2c1=O	RanGTP-Impb inh inconclusive
COc1cccc(-n2c(N)c(C(=O)Nc3c(C)n(C)n(-c4ccccc4)c3=O)c3nc4ccccc4nc32)c1	none
Cc1cc2c(c(=O)n1CC1CCCO1)C(c1ccco1)C(C#N)=C(N)O2 (stereo not drawn)	Runt-CBFb FRET 112, RanGTP-Impb inh 23 (no result: eIF4E 4G PPI) | YIC FRET counter 14
COc1ccc(C(=O)CN2CCN(S(=O)(=O)c3cccc([N+](=O)[O-])c3)CC2)cc1	RanGTP-Impb inh inconclusive
N=c1c(S(=O)(=O)c2ccc(Br)cc2)cc2c(=O)n3ccccc3nc2n1C1CCCCC1	RanGTP-Impb inh 22 (no result: eIF4E 4G PPI, Runt-CBFb FRET, Runt-SMMHC FRET, Hck-Nef inh, PERK inh) | YIC FRET counter inactive
CCCN(CCC)CC(O)Cn1cc(/C=C/C(=O)c2cccs2)c2ccccc21 (stereo not drawn)	none
O=C(CSc1nc2ccccc2s1)Nc1ccc(Cl)c(C(=O)O)c1	none
O=c1c2cc(NC(=S)N3CCC(N4CCCCC4)CC3)ccc2nc2n1CCCCC2	RanGTP-Impb inh 23 | YIC FRET counter inactive
COc1cc2sc3ccc(C#CC4(O)CCCCC4)cc3c(=O)c2cc1OC	RanGTP-Impb inh 32 (no result: eIF4E 4G PPI, Runt-CBFb FRET, Runt-SMMHC FRET, Hck-Nef inh, PERK inh) | YIC FRET counter 26
O=C(Cn1cnc2ccccc21)N/N=C/c1cccs1	none
COc1ccc(CCNC(=O)c2cc3c(=O)n4ccccc4nc3n(C3CCCCC3)c2=N)cc1OC	RanGTP-Impb inh 23 (no result: eIF4E 4G PPI, Runt-CBFb FRET, Runt-SMMHC FRET, Hck-Nef inh, PERK inh) | YIC FRET counter 26
Cc1ccc2nc(NCC(=O)O)nc(-c3ccccc3)c2c1	RanGTP-Impb inh 22 | YIC FRET counter 48
Nc1ncc2c(n1)-c1ccoc1CC2	none (no result: eIF4E 4G PPI, Runt-CBFb FRET, Runt-SMMHC FRET, Hck-Nef inh, PERK inh)
COc1cc(OC)cc(-c2cc3nc(C)cc(N4CCN(C(=O)c5ccco5)CC4)n3n2)c1	RanGTP-Impb inh 29 | YIC FRET counter 3.7
Cc1cc(C(=O)N/N=C2\CC(=O)CC(C)(C)C2)n[nH]1	RanGTP-Impb inh 16 | YIC FRET counter inactive
CC(=S)/C=C1\Sc2ccccc2N1C	none
CN(C)CCCNc1c(C(=O)O)cnc2c1cnn2C	none (no result: RanGTP-Impb inh)
O=C(NC1=NCCS1)c1cc(-c2cccnc2)nc2ccccc12	RanGTP-Impb inh 15 | YIC FRET counter inactive
CCCCCC(=O)NC(NC(=S)N1CCOCC1)C(Cl)(Cl)Cl (stereo not drawn)	none
